Test results as given in ChEMBL document CHEMBL1149444, “Discovery of imidazo[1,2-b][1,2,4]triazines as GABA(A) alpha2/3 subtype selective agonists for the treatment of anxiety” (J Med Chem, 2006).
Activity calls are given as the source filed them. The rule behind the calls is not given here.

What was measured:
[1] = molecular target: GABA-A receptor; alpha-2/beta-3/gamma-2 (Homo sapiens) (UniProt P18507+P28472+P47869); experiment: Efficacy against recombinant human GABAA alpha2 receptor plus beta3gamma2 expressed in L(tk-) cells by whole cell patch clamp method relative to chlordiazepoxide; type: functional, cell-based
Procedure, shortened: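 Whole-cell patch clamp on L(tk-) cells stably expressing human alpha subunit plus beta3gamma2. GABA applied at an EC20-equivalent concentration. Modulation of that current measured across increasing test-compound concentrations. Efficacy is expressed relative to the maximal response to the full agonist chlordiazepoxide, set at 1.00.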

[2] = Oral bioavailability in rhesus at 1 mg/kg, iv or 1 mg/kg, po; type: ADME, organism-based, Macaca mulatta; conditions: rhesus monkey, in vivo
Procedure, shortened: (§1)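 Pharmacokinetics in rat, dog or rhesus after 1 mg/kg iv and 1 mg/kg po dosing. Plasma clearance (mL/min/kg), half-life (h), volume of distribution (L/kg) and oral bioavailability (%) were derived.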

[3] = tested on: Rattus norvegicus; experiment: Activity in rat elevated plus maze assay at 1 mg/kg, po; type: functional, organism-based; design: dose 1 mg/kg
Procedure, shortened: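 Rats given test compound orally 30 min before a 5 min elevated plus maze session; vehicle 0.5% methyl cellulose po. Read-out is time on open arms as percentage of total time. n = 18 per group. Significance versus vehicle at p < 0.05.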

[4] = molecular target: GABA-A receptor; alpha-3/beta-3/gamma-2 (Homo sapiens) (UniProt P18507+P28472+P34903); experiment: Efficacy against recombinant human GABAA alpha3 receptor plus beta-3-gamma-2 expressed in L(tk-) cells by whole cell patch clamp method relative to chlordiazepoxide; type: functional, cell-based
Procedure, shortened: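 Whole-cell patch clamp on L(tk-) cells stably expressing the receptor (alpha plus beta3gamma2). GABA applied at an EC20-equivalent concentration. Modulation of the current measured with increasing test concentrations. Efficacy expressed relative to the maximal chlordiazepoxide response (set at 1.00) or as a percentage.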

[5] = species: Rattus norvegicus; experiment: Plasma concentration in rat; type: ADME, organism-based; conditions: in vivo
Procedure, shortened: (§2)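 Central benzodiazepine receptor occupancy in rat after oral dosing, measured by displacement of [3H]Ro15-1788 binding. Plasma concentration was measured at the dose giving 50% occupancy.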

[6] = Half life in dog at 1 mg/kg, iv or 1 mg/kg, po; type: ADME, organism-based, Canis lupus familiaris; conditions: in vivo; procedure, shortened: as §1
[7] = tested on: Squirrel monkey; experiment: Sedation in squirrel monkey conditioned emotional response test at 10 mg/kg, po; type: functional, organism-based; design: dose 10 mg/kg; conditions: Saimiri sciureus
Procedure, shortened: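 Squirrel monkeys dosed po in 0.5% methyl cellulose vehicle. Anxiolysis was read as reversal of the suppression of lever pressing caused by a light cue signalling possible electric shock. Sedation was read as the rate of lever pressing for fruit juice reward on an RPI30 schedule. n = 10-11 per group, p < 0.05 versus vehicle.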

[8] = molecular target: GABA-A receptor; anion channel (Rattus norvegicus) (UniProt O09028+P15431+P18506+P18508+P19969+P20236+P23574+P23576+P28471+P28473+P30191+P62813+P63079+P63138+Q91ZM7+Q9ES14); experiment: Receptor occupancy by displacement of [3H]Ro 15-1788 binding from central Benzodiazepine receptor in rat at 0.3 mg/kg, po; type: organism-based; design: dose 0.3 mg/kg; procedure, shortened: as §2
[9] = Volume of distribution in rat at 1 mg/kg, iv or 1 mg/kg, po; type: ADME, organism-based; conditions: in vivo, read-out: Vdss
Procedure, shortened: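 Rat pharmacokinetics after dosing at 1 mg/kg iv and 1 mg/kg po. Plasma clearance in mL/min/kg, half-life in h and volume of distribution in L/kg.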

[10] = molecular target: T1, GABA-A receptor; alpha-3/beta-3/gamma-2 (Homo sapiens, UniProt P18507+P28472+P34903); experiment: Displacement of [3H]Ro 15-1788 from recombinant human GABAA alpha3 receptor plus beta-3-gamma-2 expressed in L(tk-) cells; type: cell-based
T1 sequence (P18507 whole entry): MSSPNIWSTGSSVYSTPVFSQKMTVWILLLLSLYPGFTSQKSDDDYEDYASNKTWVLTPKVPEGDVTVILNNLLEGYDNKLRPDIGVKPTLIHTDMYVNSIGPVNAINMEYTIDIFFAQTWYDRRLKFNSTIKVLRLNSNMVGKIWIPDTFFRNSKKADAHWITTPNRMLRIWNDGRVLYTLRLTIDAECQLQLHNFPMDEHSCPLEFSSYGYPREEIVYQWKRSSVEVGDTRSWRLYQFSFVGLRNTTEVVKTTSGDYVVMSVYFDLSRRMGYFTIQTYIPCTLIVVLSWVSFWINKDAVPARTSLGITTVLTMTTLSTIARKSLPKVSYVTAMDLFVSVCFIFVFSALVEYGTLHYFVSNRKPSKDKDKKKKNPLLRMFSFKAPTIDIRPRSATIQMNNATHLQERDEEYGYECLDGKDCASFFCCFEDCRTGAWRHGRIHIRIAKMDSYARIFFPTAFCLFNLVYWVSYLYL
T1 sequence (P28472 whole entry): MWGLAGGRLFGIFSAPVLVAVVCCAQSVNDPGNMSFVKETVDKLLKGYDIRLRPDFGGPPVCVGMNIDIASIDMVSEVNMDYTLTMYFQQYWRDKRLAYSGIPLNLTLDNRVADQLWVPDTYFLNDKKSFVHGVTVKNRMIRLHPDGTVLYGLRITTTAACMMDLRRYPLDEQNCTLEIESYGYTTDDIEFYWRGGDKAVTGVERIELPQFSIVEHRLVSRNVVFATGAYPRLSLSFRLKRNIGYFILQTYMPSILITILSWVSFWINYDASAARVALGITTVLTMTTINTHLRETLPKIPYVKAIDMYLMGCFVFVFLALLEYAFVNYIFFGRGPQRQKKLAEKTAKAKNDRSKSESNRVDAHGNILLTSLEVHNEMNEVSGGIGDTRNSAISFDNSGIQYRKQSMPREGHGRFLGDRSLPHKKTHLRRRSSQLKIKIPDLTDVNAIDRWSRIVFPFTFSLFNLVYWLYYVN
T1 sequence (P34903 whole entry): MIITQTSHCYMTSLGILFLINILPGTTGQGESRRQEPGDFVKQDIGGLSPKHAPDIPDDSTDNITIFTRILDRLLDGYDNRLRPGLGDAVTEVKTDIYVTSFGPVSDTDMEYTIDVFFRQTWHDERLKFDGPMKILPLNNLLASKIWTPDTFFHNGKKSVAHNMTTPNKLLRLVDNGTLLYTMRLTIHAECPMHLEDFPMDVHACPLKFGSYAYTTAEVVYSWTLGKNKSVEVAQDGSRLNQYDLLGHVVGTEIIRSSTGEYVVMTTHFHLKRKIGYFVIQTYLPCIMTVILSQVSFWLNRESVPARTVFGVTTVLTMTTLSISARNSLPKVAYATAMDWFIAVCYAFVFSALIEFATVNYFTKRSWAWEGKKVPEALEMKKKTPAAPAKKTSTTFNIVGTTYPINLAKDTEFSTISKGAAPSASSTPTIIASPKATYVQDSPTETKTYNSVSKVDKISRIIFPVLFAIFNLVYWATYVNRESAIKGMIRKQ
Procedure, shortened: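 Inhibition of [3H]Ro15-1788 binding to human recombinant GABAA receptors stably expressed in L(tk-) cells, alpha subunit combined with beta3 and gamma2. Six to eight test concentrations spaced in half-log units. Ki reported as geometric mean of n = 2-12.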

[11] = tested on: Rattus norvegicus; experiment: Sedation in rat chain pulling assay upto 10 mg/kg, po; type: functional, organism-based; design: dose 10 mg/kg
Procedure, shortened: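 Rat chain-pulling assay for sedation. Mean response rate recorded over a 60 min trial starting immediately after oral dosing up to 10 mg/kg. n = 11-12 per group. Significance versus vehicle at p < 0.01.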

Q: Which Efficacy [1] does the source give for CC(C)(O)c1cnn2c(-c3ccc(F)c(-c4c(F)cccc4C#N)c3)cnc2n1 here?
A: 0.38%

Q: What about the bioavailability [2] of the same molecule?
A: 29%

Q: What about the Activity [3] of the same molecule?
A: Active

Q: And the Efficacy [4]?
A: 50%

Q: And the concentration [5]?
A: 56 nM

Q: What about the half-life [6] of the same molecule?
A: 6.5 h

Q: And the Activity [7]?
A: inactive

Q: What about the Activity [8] of the same molecule?
A: 50%

Q: What about the Vd [9] of the same molecule?
A: 2.1 L/kg

Q: What about the Ki [10] of the same molecule?
A: 2 nM

Q: What about the Activity [11] of the same molecule?
A: inactive
